PAD4 FP inh: inhibitors of human PAD4; AID 485272; recombinant PAD4, RCA probe fluorescence polarization; 330,000 tested, 0.41% active; Q9UM07; inhibition, % at 6.36 µM;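 active = percent inhibition above a cutoff equal to the mean of all tested compounds plus 3 SD, cut at about 15% in these data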
PME-1 primary: blocks human protein phosphatase methylesterase 1. inhibition, % at 5.9 µM. 320,000 tested, 0.53% active. recombinant PME-1, FP-Rh probe fluorescence polarization. Q9Y570. AID 2130;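 active = inhibition above the campaign mean of all compounds plus 3 SD, cut at about 26% in these data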;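 note: competitive labeling of PME-1 active site by serine hydrolase directed probe; inhibitors block probe labeling so polarization falls and inhibition rises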
LYPLA2 inh: LYPLA2 (human) inhibition in PME1 counter-screen; O95372; recombinant LYPLA2, FP-Rh probe fluorescence polarization; inhibition, % at 5.9 µM; 320,000 tested, 0.38% active;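 active = inhibition above the screen-wide mean plus 3 SD, limit set per campaign, cut at about 26% in these data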
Target sequence (O95372 whole entry, looked up): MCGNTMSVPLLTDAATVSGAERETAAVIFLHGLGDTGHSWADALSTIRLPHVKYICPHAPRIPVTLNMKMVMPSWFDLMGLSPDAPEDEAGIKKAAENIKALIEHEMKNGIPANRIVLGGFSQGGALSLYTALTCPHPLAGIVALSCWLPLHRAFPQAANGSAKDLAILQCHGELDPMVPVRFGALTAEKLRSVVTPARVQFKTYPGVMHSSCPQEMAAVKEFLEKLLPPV
LYPLA1 inh: LYPLA1 (human) inhibition in PME1 counter-screen; AID 2174; 320,000 tested, 0.16% active; recombinant LYPLA1, FP-Rh probe fluorescence polarization; inhibition, % at 5.9 µM; O75608;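 active = inhibition above the mean of all tested compounds plus 3 SD, set per campaign, cut at about 14% in these data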;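 note: inhibitors block serine hydrolase probe labeling of LYPLA1 so polarization falls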
Target sequence (O75608 whole entry, looked up): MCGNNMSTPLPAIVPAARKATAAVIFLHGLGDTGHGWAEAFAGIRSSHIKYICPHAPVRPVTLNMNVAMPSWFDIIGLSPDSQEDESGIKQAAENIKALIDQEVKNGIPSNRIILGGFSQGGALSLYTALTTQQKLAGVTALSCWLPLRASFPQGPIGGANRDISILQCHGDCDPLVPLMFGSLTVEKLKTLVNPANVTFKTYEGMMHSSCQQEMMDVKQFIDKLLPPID
RBBP9 inh: inhibitors of human serine hydrolase RBBP9 | inhibition, % at 7.94 µM | O75884 | 220,000 tested, 0.2% active | recombinant RBBP9, FP-Rh probe fluorescence polarization | AID 1515;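 active = inhibition above the campaign mean of all tested compounds plus 3 SD, cut at about 14% in these data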
Target sequence (O75884 whole entry, looked up): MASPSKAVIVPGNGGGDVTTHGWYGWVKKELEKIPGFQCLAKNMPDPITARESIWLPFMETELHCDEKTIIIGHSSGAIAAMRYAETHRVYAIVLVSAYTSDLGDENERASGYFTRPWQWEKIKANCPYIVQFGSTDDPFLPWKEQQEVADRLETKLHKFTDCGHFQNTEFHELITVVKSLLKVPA
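Measured by: FP readout at 525/598 nm; material: recombinant human RBBP9; also added: Serine-hydrolase probe FP-Rh, 375 nM pre-mixing; medium: Tris buffer pH 8.0, NaCl, Pluronic; replication: one well per compound; doses: one concentration, 7.94 µM nominal, 0.794% DMSO; timing: preincubation 30 min plus labeling 45 min at 25 °C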
Fam108B inh: Fam108B inhibition, counter-screen for RBBP9 inhibitors; recombinant Fam108B, FP-Rh probe fluorescence polarization; inhibition, % at 9.51 µM; 300,000 tested, 0.33% active; AID 1947;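 active = inhibition above the screen mean inhibition plus 3 SD, computed separately per campaign, cut at about 18% in these data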;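 note: inhibitors lower polarization as less probe binds the enzyme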
LYPLA2 conf: counter-screen for PME1 inhibitors: confirmation of human LYPLA2 inhibitors. 1,100 tested, 72% active. recombinant LYPLA2, FP-Rh probe fluorescence polarization. inhibition, % at 5.9 µM. shares compounds with LYPLA2 inh;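 active = mean inhibition across replicates above the hit cutoff set in the primary screen, cut at about 26% in these data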;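 note: blocked labeling of the enzyme by serine hydrolase FP-Rh probe lowers polarization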
LYPLA2 gel ABPP: blocks human acyl-protein thioesterase 2 in gel ABPP. shares compounds with LYPLA2 inh. rhLYPLA2 in mouse brain proteome, gel ABPP FP-Rh. inhibition, % at 20 µM. 150 tested, 30% active. AID 652029;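 active = inhibition of LYPLA2 enzyme probe labeling above about 50%, limit read from the data; inactive = inhibition below that limit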;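 note: loss of FP-Rh probe labeling of the LYPLA2 gel band measured as band density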
Hits are given with their value; - = inactive; . = no result given. Rows were chosen to be rich in hits. Some 1.3% of all compounds tested hit in one or more screens of this group.

SMILES	PAD4 FP inh	PME-1 primary	LYPLA2 inh	LYPLA1 inh	RBBP9 inh	Fam108B inh	LYPLA2 conf	others
CC12CCC(=O)N1C(C(=O)NNC(=O)c1cccc(Cl)c1)CS2 (configuration not stated)	-	-	35	-	.	-	-
CCOC(=O)CC1(NC(=O)C2CCC(=O)N(CCc3ccccc3)C2)CCCCC1 (configuration not stated)	-	-	-	-	.	-	.
CC(=O)c1cc(C#N)c(SCc2ccccc2C#N)nc1C	-	-	46	-	-	-	46
O=C(COc1ncnc2ccccc12)c1ccc(Cl)cc1	-	-	29	-	-	-	-
Cc1cccc(-n2c(O)c(C=Nc3cccc(O)c3)c3ccccc3c2=O)n1	-	-	-	-	-	-	.
O=C(c1ccncc1)N1CCCC(N2CCN(c3cccc(C(F)(F)F)c3)CC2)C1 (configuration not stated)	-	-	26	-	.	-	43
Cc1ccc(/C=C2/Sc3ccc(C(=O)NCc4ccccn4)cc3NC2=O)cc1	-	-	-	-	.	-	.
CCOc1ccccc1C(=O)NCC(=O)N1CCN(Cc2ccc3c(c2)OCO3)CC1	-	-	62	-	.	.	57	LYPLA2 gel ABPP=-
CN1C(=O)/C(=C/c2ccccc2F)Sc2ccc(C(=O)N3CCCC3)cc21	-	-	-	-	.	-	.
COc1cccc(S(=O)(=O)NCc2ccc(C(=O)N3CCN(c4ccccc4OC)CC3)cc2)c1	-	-	58	-	.	-	70	LYPLA2 gel ABPP=-
Cc1c(OCC(=O)NCC2CCC(C(=O)NCCCO)CC2)ccc2c(-c3ccccc3)cc(=O)oc12 (configuration not stated)	-	-	-	-	.	-	.
CCC(OCC(O)CN1CCN(CCN2C(=O)c3cccc4cccc(c34)C2=O)CC1)c1ccccc1 (configuration not stated)	-	-	45	-	-	-	46
CCN(CC)C(=S)SC1CCCCN(C(=O)c2ccccc2)C1=O (configuration not stated)	-	-	-	-	-	-	.
O=[N+]([O-])c1ccc(SCc2c(F)cccc2Cl)nc1	-	-	31	-	-	-	38
CC1CCCN(C(=O)CN2C(=O)C(C)Oc3ccccc32)C1 (configuration not stated)	-	-	29	-	.	-	-
CC(=O)Nc1cccc(-n2nnc(SCC(=O)N(C)c3ccccc3)n2)c1	-	-	34	-	-	-	40
O=C(Cn1cnc2scc(-c3ccc(Br)cc3)c2c1=O)N1CCOCC1	-	-	-	-	-	-	.
O=C(NNc1ccccc1[N+](=O)[O-])Nc1ccc(Cl)c(Cl)c1	-	-	49	-	-	-	44
Cn1c(=O)c2c(ncn2CC(=O)N2CCN(c3ccc([N+](=O)[O-])cc3)CC2)n(C)c1=O	-	-	40	-	-	-	43
CC(=O)c1cccc(NC(=S)NC2CC2)c1	-	-	-	-	-	-	.
COc1ccc([C@H]2CC(=O)C=C(c3ccc(F)cc3OCc3ccccc3)C2)cc1OC	-	-	27	-	.	.	-
COc1ccc(-c2cc(C3CCN(C(=O)OC(C)(C)C)CC3)[nH]n2)cc1	-	-	27	-	-	-	-
O=C(O)c1cccc(N2C(=O)c3ccc(C(=O)c4cccc([N+](=O)[O-])c4)cc3C2=O)c1	-	-	45	-	-	-	58	LYPLA2 gel ABPP=-
Cc1ccc(C(=O)Nc2ccc(C(=O)N/N=C/c3c[nH]c4ccccc34)cc2)cc1	-	-	-	-	-	-	.
CCOC(=O)c1sc(NC(=O)C2CC(=O)N(c3ccc4c(c3)OCCO4)C2)nc1C (configuration not stated)	-	-	-	-	.	.	.
SMILES	PAD4 FP inh	PME-1 primary	LYPLA2 inh	LYPLA1 inh	RBBP9 inh	Fam108B inh	LYPLA2 conf	others
CCCn1c(=N)n(CC(=O)c2ccc(Cl)cc2)c2ccccc21	-	-	-	-	.	-	.
COc1ccc(N2CCN(C(=O)c3ccc(-c4ccccc4)cc3)CC2)cc1	-	-	34	-	.	-	35
C=CCNC(=O)NC(=O)COC(=O)/C=C/c1cccc([N+](=O)[O-])c1	-	-	-	-	-	-	.
O=C(C[C@@H]1C/C=C\C[C@@H](Cc2ccc(F)cc2)C(=O)OC[C@@H]2CCCN2C1=O)NCCO	-	.	.	.	.	.	.
Cc1cc(=O)oc2cc(Oc3ccc([N+](=O)[O-])cc3C(F)(F)F)ccc12	-	-	44	-	-	-	42
Cc1ccc(C(=O)NCCC(=O)N2CCC3(CC2)NCCc2[nH]cnc23)cc1C	-	-	-	-	.	-	.
CC(C)C(=O)Nc1ccc(N2CCN(C(=O)c3cccs3)CC2)cc1	-	-	-	-	-	-	.
Cc1cc(C)n2nc(Sc3ncccc3[N+](=O)[O-])nc2n1	-	-	-	-	-	-	.
CC(C)[C@H](NC(=O)c1ccco1)C(=O)N(C)Cc1c(F)cccc1Cl	-	-	-	-	.	-	.
COc1cc(C2C3=C(CC(C)(C)CC3=O)Nc3ccccc3N2C(C)=O)cc(OC)c1OC (configuration not stated)	-	-	-	-	.	-	.
Cc1ccc(S(=O)(=O)N2CC(O)CC2C(=O)OCC(=O)Nc2ccc([N+](=O)[O-])cc2C(F)(F)F)cc1C (configuration not stated)	-	.	.	.	.	.	.
COc1cccc(-c2cc(C(=O)N3CCN(Cc4ccc5c(c4)OCO5)CC3)on2)c1	-	-	30	-	.	-	29
CCCCCCC(=O)N1CCCC(c2nc(-c3cccc(OC)c3)no2)C1 (configuration not stated)	-	-	27	-	-	-	-
Cc1ncc([N+](=O)[O-])n1CC(=O)NC1CCCCCC1	-	-	28	-	-	-	33
O=C(Cn1cc([N+](=O)[O-])cn1)Nc1ccc(Cn2cc(Br)cn2)cc1	-	-	56	-	-	-	57	LYPLA2 gel ABPP=-
O=S(=O)(Nc1ccncc1Cl)c1ccc2ccccc2c1	-	-	-	-	-	-	.
O=C(CCCn1c(=S)[nH]c2cc3c(cc2c1=O)OCO3)N1CCN(c2ccc(Cl)cc2)CC1	-	-	-	-	-	-	.
O=C(CSCc1ccccc1Cl)Nc1c[nH]c(=O)[nH]c1=O	-	-	39	-	-	-	-
O=C(COC(=O)c1cnccn1)c1ccc(C2CCCCC2)cc1	-	-	31	-	.	-	30
CC(=O)Nc1ccc(S(=O)(=O)NC2CCSc3ccccc32)cc1 (configuration not stated)	-	-	32	-	.	-	-
Cc1cc(C)cc(NC(=O)CN2C(=O)COc3ccc(S(=O)(=O)N4CCCC4)cc32)c1	-	-	37	-	.	-	33

High-throughput results as filed in PubChem.
